Source: ChEMBL document CHEMBL1157589, “Antifungal 3,5-disubstituted furanones: From 5-acyloxymethyl to 5-alkylidene derivatives” (Bioorg Med Chem, 2010)
Values after ≈ are worked out from the molar mass of the structure shown.

Tests used:
Candida albicans [1] = assay: Antifungal activity against Candida albicans ATCC 44859 after 48 hrs by microdilution method; type: functional; conditions: ATCC 44859, 48 h
How it was run: (§1)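 Yeasts held on Sabouraud dextrose agar. MIC by NCCLS M27-A broth microdilution in RPMI 1640 with L-glutamine, buffered with 0.165 M MOPS to pH 7.0. Compounds in DMSO (≤2% final), twofold dilutions 500–0.48. Final inoculum 5 × 10³ ± 0.2 cfu mL⁻¹. Incubated at 35 °C; absorbance at 540 nm read at 24 and 48 h. MIC is 80% growth inhibition versus control; run twice in duplicate.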

Candida albicans [2] = assay: Antifungal activity against Candida albicans ATCC 90028 after 24 hrs by microdilution method; type: functional; conditions: ATCC 90028, 24 h; how it was run: as §1
Candida albicans [3] = assay: Antifungal activity against Candida albicans ATCC 90028 after 48 hrs by microdilution method; type: functional; conditions: ATCC 90028, 48 h; how it was run: as §1
Candida parapsilosis [4] = assay: Antifungal activity against Candida parapsilosis ATCC 22019 after 24 hrs by microdilution method; type: functional; conditions: Lodderomyces parapsilosis, ATCC 22019, 24 h; how it was run: as §1
Candida parapsilosis [5] = assay: Antifungal activity against Candida parapsilosis ATCC 22019 after 48 hrs by microdilution method; type: functional; conditions: Lodderomyces parapsilosis, ATCC 22019, 48 h; how it was run: as §1
Pichia kudriavzevii [6] = assay: Antifungal activity against Candida krusei ATCC 6258 after 24 hrs by microdilution method; type: functional; conditions: ATCC 6258, 24 h; how it was run: as §1
Pichia kudriavzevii [7] = assay: Antifungal activity against Candida krusei ATCC 6258 after 48 hrs by microdilution method; type: functional; conditions: ATCC 6258, 48 h; how it was run: as §1
Pichia kudriavzevii [8] = assay: Antifungal activity against Candida krusei E28 after 24 hrs by microdilution method; type: functional; conditions: E28, 24 h; how it was run: as §1
Pichia kudriavzevii [9] = assay: Antifungal activity against Candida krusei E28 after 48 hrs by microdilution method; type: functional; conditions: E28, 48 h; how it was run: as §1
Candida tropicalis [10] = assay: Antifungal activity against Candida tropicalis 156 after 24 hrs by microdilution method; type: functional; conditions: Candida tropicalis, 156, 24 h; how it was run: as §1
Candida tropicalis [11] = assay: Antifungal activity against Candida tropicalis 156 after 48 hrs by microdilution method; type: functional; conditions: Candida tropicalis, 156, 48 h; how it was run: as §1
Nakaseomyces glabratus [12] = assay: Antifungal activity against Candida glabrata 20/I after 24 hrs by microdilution method; type: functional; how it was run: as §1
Nakaseomyces glabratus [13] = assay: Antifungal activity against Candida glabrata 20/I after 48 hrs by microdilution method; type: functional; how it was run: as §1
Clavispora lusitaniae [14] = assay: Antifungal activity against Candida lusitaniae 2446/I after 24 hrs by microdilution method; type: functional; how it was run: as §1
Clavispora lusitaniae [15] = assay: Antifungal activity against Candida lusitaniae 2446/I after 48 hrs by microdilution method; type: functional; how it was run: as §1
Trichosporon beigelii [16] = assay: Antifungal activity against Trichosporon beigelii 1188 after 24 hrs by microdilution method; type: functional; conditions: Trichosporon beigelii, 1188, 24 h; how it was run: as §1
Trichosporon beigelii [17] = assay: Antifungal activity against Trichosporon beigelii 1188 after 48 hrs by microdilution method; type: functional; conditions: Trichosporon beigelii, 1188, 48 h; how it was run: as §1
Aspergillus fumigatus [18] = assay: Antifungal activity against Aspergillus fumigatus 231 after 24 hrs by microdilution method; type: functional; conditions: Aspergillus fumigatus, 231, 24 h
How it was run: (§2)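 Filamentous strains held on Sabouraud dextrose agar. NCCLS M27-A broth microdilution in RPMI 1640 with L-glutamine and 0.165 M MOPS, pH 7.0. DMSO diluent ≤2% final; twofold dilutions 500–0.48. Inoculum 5 × 10³ ± 0.2 cfu mL⁻¹ final.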

Aspergillus fumigatus [19] = assay: Antifungal activity against Aspergillus fumigatus 231 after 48 hrs by microdilution method; type: functional; conditions: Aspergillus fumigatus, 231, 48 h; how it was run: as §2
Lichtheimia corymbifera [20] = assay: Antifungal activity against Absidia corymbifera 272 after 24 hrs by microdilution method; type: functional; conditions: Lichtheimia corymbifera, 272, 24 h; how it was run: as §2
Lichtheimia corymbifera [21] = assay: Antifungal activity against Absidia corymbifera 272 after 48 hrs by microdilution method; type: functional; conditions: Lichtheimia corymbifera, 272, 48 h; how it was run: as §2
[22] = system: Trichophyton mentagrophytes; assay: Antifungal activity against Trichophyton mentagrophytes 445 after 72 hrs by microdilution method; type: functional; conditions: Trichophyton mentagrophytes, 445, 72 h
How it was run: (§3)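 Dermatophyte held on Sabouraud dextrose agar. M27-A microdilution in MOPS-buffered (0.165 M, pH 7.0) RPMI 1640 with L-glutamine. DMSO ≤2% final; twofold dilutions 500–0.48. Inoculum 5 × 10³ ± 0.2 cfu mL⁻¹ final. Incubated at 35 °C; MIC read visually at 72 and 120 h as 80% inhibition of control growth; determined twice in duplicate.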

[23] = system: Trichophyton mentagrophytes; assay: Antifungal activity against Trichophyton mentagrophytes 445 after 120 hrs by microdilution method; type: functional; conditions: Trichophyton mentagrophytes, 445, 120 h; how it was run: as §3
L1210 = assay: Cytostatic activity against mouse L1210 cells after 72 hrs by XTT assay; type: functional, cell-based
How it was run: (§4)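 Leukemia cells (L1210 ATCC CCL 219, CCRF-CEM ATCC CCL 119, HL-60 ATCC CCL 240) grown in 24-well plates in RPMI 1640 with fetal calf serum. Growth assessed 72 h after drug addition. Viability measured by XTT spectrophotometric assay; potency given as IC50.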

HL-60 = assay: Cytostatic activity against human HL60 cells after 72 hrs by XTT assay; type: functional, cell-based; conditions: hl-60; how it was run: as §4
CCRF-CEM = assay: Cytostatic activity against human CCRF-CEM cells after 72 hrs by XTT assay; type: functional, cell-based; how it was run: as §4
Candida albicans [24] = assay: Antifungal activity against Candida albicans ATCC 44859 after 24 hrs by microdilution method; type: functional; conditions: ATCC 44859, 24 h; how it was run: as §1
HeLa S3 = assay: Cytostatic activity against human HeLaS3 cells after 48 hrs by XTT assay
[25] = Homo sapiens, CCRF-CEM, 72 h, read-out: IC50
[26] = Homo sapiens, HeLa S3, 48 h, read-out: IC50

SMILES | MIC80 (Candida albicans [1]) [µM] | MIC80 (Candida albicans [2]) [µM] | MIC80 (Candida albicans [3]) [µM] | MIC80 (Candida parapsilosis [4]) [µM] | MIC80 (Candida parapsilosis [5]) [µM] | MIC80 (Pichia kudriavzevii [6]) [µM] | MIC80 (Pichia kudriavzevii [7]) [µM] | MIC80 (Pichia kudriavzevii [8]) [µM] | MIC80 (Pichia kudriavzevii [9]) [µM] | MIC80 (Candida tropicalis [10]) [µM] | MIC80 (Candida tropicalis [11]) [µM] | MIC80 (Nakaseomyces glabratus [12]) [µM] | MIC80 (Nakaseomyces glabratus [13]) [µM] | MIC80 (Clavispora lusitaniae [14]) [µM] | MIC80 (Clavispora lusitaniae [15]) [µM] | MIC80 (Trichosporon beigelii [16]) [µM] | MIC80 (Trichosporon beigelii [17]) [µM] | MIC80 (Aspergillus fumigatus [18]) [µM] | MIC80 (Aspergillus fumigatus [19]) [µM] | MIC80 (Lichtheimia corymbifera [20]) [µM] | other results
O=C1OC(COc2cccc(C(=O)O)c2)C=C1c1ccc(Br)cc1 (configuration not stated) | 1.95 (≈ 0.759 µg/mL) | 3.9 (≈ 1.52 µg/mL) | 15.6 (≈ 6.08 µg/mL) | 15.6 (≈ 6.08 µg/mL) | 15.6 (≈ 6.08 µg/mL) | 15.6 (≈ 6.08 µg/mL) | 15.6 (≈ 6.08 µg/mL) | 15.6 (≈ 6.08 µg/mL) | 15.6 (≈ 6.08 µg/mL) | 7.81 (≈ 3.04 µg/mL) | 7.81 (≈ 3.04 µg/mL) | 1.95 (≈ 0.759 µg/mL) | 1.95 (≈ 0.759 µg/mL) | 7.81 (≈ 3.04 µg/mL) | 7.81 (≈ 3.04 µg/mL) | 15.6 (≈ 6.08 µg/mL) | 15.6 (≈ 6.08 µg/mL) | 1.95 (≈ 0.759 µg/mL) | 7.81 (≈ 3.04 µg/mL) | 62.5 (≈ 24.3 µg/mL) | MIC80 (Lichtheimia corymbifera [21]): 62.5 µM (≈ 24.3 µg/mL); MIC80 [22]: 0.97 µM (≈ 0.378 µg/mL); MIC80 [23]: 1.95 µM (≈ 0.759 µg/mL); IC50 (L1210; Mus musculus, L1210, 72 h, read-out: IC50): 7420 nM; IC50 (HL-60): Not Active; IC50 (CCRF-CEM; [25]): 1640 nM; MIC80 (Candida albicans [24]): 0.97 µM (≈ 0.378 µg/mL); IC50 (HeLa S3; [26]): 1440 nM
O=C1OCC=C1c1ccc(Br)cc1 | 250 (≈ 59.8 µg/mL) | 500 (≈ 120 µg/mL) | 500 (≈ 120 µg/mL) | 250 (≈ 59.8 µg/mL) | 500 (≈ 120 µg/mL) | 250 (≈ 59.8 µg/mL) | 500 (≈ 120 µg/mL) | 250 (≈ 59.8 µg/mL) | 500 (≈ 120 µg/mL) | 250 (≈ 59.8 µg/mL) | 500 (≈ 120 µg/mL) | 500 (≈ 120 µg/mL) | 500 (≈ 120 µg/mL) | 500 (≈ 120 µg/mL) | 500 (≈ 120 µg/mL) | 250 (≈ 59.8 µg/mL) | 500 (≈ 120 µg/mL) | 250 (≈ 59.8 µg/mL) | 500 (≈ 120 µg/mL) | 500 (≈ 120 µg/mL) | MIC80 (Lichtheimia corymbifera [21]): 500 µM (≈ 120 µg/mL); MIC80 [22]: 250 µM (≈ 59.8 µg/mL); MIC80 [23]: 250 µM (≈ 59.8 µg/mL); IC50 (L1210; l1210): Not Active; IC50 (HL-60): Not Active; IC50 (CCRF-CEM; ccrf-cem): Not Active; MIC80 (Candida albicans [24]): 250 µM (≈ 59.8 µg/mL); IC50 (HeLa S3; hela s3): Not Active
CCOCC1C=C(c2ccc(Br)cc2)C(=O)O1 (configuration not stated) | 62.5 (≈ 18.6 µg/mL) | 125 (≈ 37.1 µg/mL) | 125 (≈ 37.1 µg/mL) | 125 (≈ 37.1 µg/mL) | 250 (≈ 74.3 µg/mL) | 250 (≈ 74.3 µg/mL) | 250 (≈ 74.3 µg/mL) | 250 (≈ 74.3 µg/mL) | 250 (≈ 74.3 µg/mL) | 250 (≈ 74.3 µg/mL) | 250 (≈ 74.3 µg/mL) | 62.5 (≈ 18.6 µg/mL) | 62.5 (≈ 18.6 µg/mL) | 125 (≈ 37.1 µg/mL) | 250 (≈ 74.3 µg/mL) | 125 (≈ 37.1 µg/mL) | 250 (≈ 74.3 µg/mL) | 62.5 (≈ 18.6 µg/mL) | 125 (≈ 37.1 µg/mL) | 125 (≈ 37.1 µg/mL) | MIC80 (Lichtheimia corymbifera [21]): 125 µM (≈ 37.1 µg/mL); MIC80 [22]: 15.6 µM (≈ 4.64 µg/mL); MIC80 [23]: 15.6 µM (≈ 4.64 µg/mL); IC50 (L1210; l1210): Not Active; IC50 (HL-60): Not Active; IC50 (CCRF-CEM; [25]): 9820 nM; MIC80 (Candida albicans [24]): 31.2 µM (≈ 9.29 µg/mL); IC50 (HeLa S3; [26]): 1940 nM
O=C1O/C(=C\COC(=O)c2ccccc2)C=C1c1ccc(Br)cc1 | > 500 | > 500 | > 500 | > 500 | > 500 | > 500 | > 500 | > 500 | > 500 | > 500 | > 500 | > 500 | > 500 | > 500 | > 500 | > 500 | > 500 | > 500 | > 500 | > 500 | MIC80 (Lichtheimia corymbifera [21]): > 500 µM; MIC80 [22]: > 500 µM; MIC80 [23]: > 500 µM; IC50 (L1210; l1210): Not Active; IC50 (HL-60): Not Active; IC50 (CCRF-CEM; ccrf-cem): Not Active; MIC80 (Candida albicans [24]): > 500 µM; IC50 (HeLa S3; hela s3): Not Active
